Measurements: ChEMBL document CHEMBL1671761, “Preclinical characterization of BI 201335, a C-terminal carboxylic acid inhibitor of the hepatitis C virus NS3-NS4A protease” (Antimicrob Agents Chemother, 2010)

Experiments:
Huh-7 = test: Cytotoxicity activity against human HuH7 cells by MTT assay; type: functional
Outline: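 MTT assay in proliferating Huh-7 cells exposed 72 h to serial inhibitor dilutions; formazan read at 570 nm. CC50 taken from percent inhibition.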

[1] = Inhibition of HCV 2a NS3/4A protease; parameters: species or system Hepatitis C virus subtype 2a; details: read-out: Ki(app)
Outline: (§1)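 Substrate was 5 μM anthranilyl-DDIVPAbu[C(O)-O]AMY(3-NO2)TW-OH in 50 mM Tris pH 8.0, 0.25 M citrate, 0.01% dodecylmaltoside, 1 mM TCEP, 5% DMSO. Run at 23°C for 60-70 min, stopped with MES pH 5.8, read by product fluorescence. IC50 converted to apparent Ki via IC50=Ki(1+[S]/Km). Mean ± SD, ≥3 experiments.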

[2] = Inhibition of HCV 4a NS3/4A protease; parameters: species or system Hepatitis C virus subtype 4a; details: read-out: Ki(app); outline: as §1
[3] = Inhibition of HCV 6a NS3/4A protease; parameters: species or system Hepatitis C virus subtype 6a; details: read-out: Ki(app); outline: as §1
Neutrophil elastase = Neutrophil elastase (Homo sapiens, UniProt P08246); test: Inhibition of human leukocyte elastase after 60 mins fluorescence assay
Chain of Neutrophil elastase (P08246 whole entry): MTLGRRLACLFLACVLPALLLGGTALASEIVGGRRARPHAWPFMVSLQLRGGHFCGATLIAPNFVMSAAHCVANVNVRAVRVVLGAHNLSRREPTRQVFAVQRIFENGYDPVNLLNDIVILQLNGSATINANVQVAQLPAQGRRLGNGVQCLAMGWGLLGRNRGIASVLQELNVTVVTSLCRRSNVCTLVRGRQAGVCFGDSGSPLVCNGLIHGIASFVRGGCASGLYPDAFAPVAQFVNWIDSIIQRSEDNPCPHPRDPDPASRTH

Hepatitis C virus [4] = test: Inhibition of HCV 1b NS3/4A protease; parameters: species or system Hepatitis C virus subtype 1b; details: read-out: Ki(app)
Outline: as §1, with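 “Full-length NS3 coexpressed with the 54-residue NS4A, 0.5 nM (2.5 nM for genotype 1a). Substrate” for “Substrate”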

[5] = Apparent permeability from apical to basolateral side in human Caco2 cells; type: ADME, cell-based; details: Caco-2, read-out: permeability
Outline: (§2)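 Caco-2 monolayers were differentiated 23-25 days on Transwell inserts. After 30 min at 37°C, compound was added to the donor side (apical for A-to-B, basolateral for B-to-A). Receiver sampled at 0, 1, 2, 3 h; analysed by HPLC.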

Hepatitis C virus [6] = test: Antiviral activity against HCV 1a infected in Huh7 cells assessed as inhibition of viral replication after 72 hrs by RT-PCR; type: functional, organism-based, Hepacivirus hominis; details: subtype 1a, Huh-7, 72 h
Outline: (§3)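 Huh-7-derived subgenomic replicon cells of genotype 1a or 1b, grown in DMEM/10% FBS with G418. Replicon RNA was quantified by TaqMan real-time RT-PCR against an in vitro-transcribed RNA standard curve and normalized to total RNA (RiboGreen).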

[7] = Apparent permeability from basolateral to apical side in human Caco2 cells; type: ADME, cell-based; details: Caco-2, read-out: permeability; outline: as §2
Cathepsin B = Cathepsin B (Homo sapiens, UniProt P07858); test: Inhibition of human CatB after 60 mins fluorescence assay
[8] = Inhibition of HCV 3a NS3/4A protease; parameters: species or system Hepatitis C virus subtype 3a; details: read-out: Ki(app); outline: as §1
Hepatitis C virus [9] = test: Antiviral activity against HCV 1b infected in Huh7 cells assessed as inhibition of viral replication after 72 hrs by RT-PCR; type: functional, organism-based, Hepacivirus hominis; details: genotype 1b, Huh-7, 72 h; outline: as §3
[10] = Clearance in human liver microsomes; type: ADME, Microsome; details: read-out: QH
Outline: (§4)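 Male liver microsomes (Sprague-Dawley rat, beagle dog, human, rhesus monkey) at 1 mg microsomal protein in 1 ml of 0.066 M Tris pH 7.4 with 2.5 mM NADPH. Initial compound concentration was 2 μM. Incubations ran at 37°C and were started with NADPH. Samples were taken at 0, 10 and 20 min and quenched with an equal volume of 1:1 acetonitrile-methanol. Supernatants were analysed by HPLC and clearance calculated by the Obach method.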

[11] = Inhibition of HCV 1a NS3/4A protease; parameters: species or system Hepatitis C virus subtype 1a; details: read-out: Ki(app); outline: as §1
[12] = Binding affinity to HCV 5a NS3/4A protease; parameters: species or system Hepatitis C virus subtype 5a; details: read-out: Ki(app); outline: as §1
[13] = Clearance in Sprague-Dawley rat liver microsomes; type: ADME, Microsome; details: read-out: QH; outline: as §4
[14] = Inhibition of HCV 2b NS3/4A protease; parameters: species or system Hepatitis C virus subtype 2b; details: read-out: Ki(app); outline: as §1

Compound | CC50 (Huh-7) | Ki [1] | Ki [2] | Ki [3] | IC50 (Neutrophil elastase) | Ki (Hepatitis C virus [4]) | Papp A→B [5] | EC50 (Hepatitis C virus [6]) | Papp B→A [7] | IC50 (Cathepsin B) | Ki [8] | EC50 (Hepatitis C virus [9]) | hepatic extraction ratio [10] | Ki [11] | Ki [12] | hepatic extraction ratio [13] | Ki [14]
CCC[C@H](NC(=O)[C@@H]1[C@H]2CCC[C@H]2CN1C(=O)[C@@H](NC(=O)[C@@H](NC(=O)c1cnccn1)C1CCCCC1)C(C)(C)C)C(=O)C(=O)NC1CC1 | 37000 nM | 15 nM | 50 nM | 4.5 nM | 680 nM | 4.4 nM | 4.1 ×10⁻⁶ cm/s | 700 nM | 23 ×10⁻⁶ cm/s | 2300 nM | 160 nM | 540 nM | 0.64 | 3.2 nM | 110 nM | 0.41 | 73 nM
CC(C)(C)NC(=O)N[C@H](C(=O)N1C[C@H]2[C@@H]([C@H]1C(=O)NC(CC1CCC1)C(=O)C(N)=O)C2(C)C)C(C)(C)C (stereo partly specified) [BOCEPREVIR] | > 70000 nM | 7.3 nM | 8.6 nM | 2.3 nM | 17000 nM | 2 nM | 0.6 ×10⁻⁶ cm/s | 550 nM | 23 ×10⁻⁶ cm/s | 6200 nM | 23 nM |  |  | 1.1 nM | 18 nM |  | 28 nM
